In brackets after ≈: the same amount, converted by molar mass. Activity calls are given as the source filed them. No cut-off for these calls is given here.

Usually MIC stands for the least concentration at which growth counts as inhibited. Read a low MIC as greater potency.

In the first experiment the test system is Staphylococcus aureus. The experiment can be described thus: Antibacterial activity against methicillin-resistant Staphylococcus aureus after 18 hrs by agar microdilution method. It is filed as functional. Put shortly: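 MRSA clinical isolate from Songklanakarin Hospital. Compounds were dissolved in DMSO, serially 2-fold diluted and mixed 1:100 into melted Mueller-Hinton agar, giving final concentrations of 128 to 0.03 μg/mL. Inoculum was spotted onto the agar and incubated at 35 °C for 18 h. MIC was the lowest concentration with no visible growth. Vancomycin was the positive control; DMSO-agar was the growth control.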
For `CCOC(C)(C)CCc1c(O)cc2oc3c(O)ccc(CCC(C)(C)O)c3c(=O)c2c1O`, the outcome was inactive.

`COC(C)(C)CCc1ccc(O)c2oc3cc(O)c(CC=C(C)C)c(O)c3c(=O)c12`: the result was inactive.

As for `CC(C)=CCC/C(C)=C/CCC1(C)C=Cc2c(cc(O)c3c(=O)c4cccc(O)c4oc23)O1` (configuration not stated), the result was inactive.

Take `CC(C)(O)CCc1ccc(O)c2oc3cc4c(c(O)c3c(=O)c12)CCC(C)(C)O4`: the result was inactive.

`CC(C)=CCc1c(O)cc2oc3c(O)ccc(CCC(C)(C)O)c3c(=O)c2c1O` [NIGROLINEAXANTHONE N]: 4 µg/mL (≈ 10 µM) was the least that counted as inhibitory (MIC).

Turning to `CC(C)=CCc1c2c(c3oc4c(O)cccc4c(=O)c3c1O)CCC(C)(C)O2`, the outcome was inactive.

For the molecule `CC(C)=CCc1ccc(O)c2oc3cc4c(c(O)c3c(=O)c12)CCC(C)(C)O4`, the outcome was inactive.

Turning to `CC(C)(O)CCc1c2c(c(O)c3c(=O)c4cccc(O)c4oc13)CCC(C)(C)O2`, the result was inactive.

In the case of `CC(C)=CCc1ccc(O)c2oc3cc4c(c(O)c3c(=O)c12)C=CC(C)(C)O4`, the outcome was inactive.

For `CC(C)(O)CCc1ccc(O)c2oc3cc4c(c(O)c3c(=O)c12)C=CC(C)(C)O4`, the outcome was inactive.

For a further experiment, the system named is Staphylococcus aureus. In words: Antibacterial activity against methicillin-resistant Staphylococcus aureus at 16 ug/mL after 18 hrs by agar microdilution method. The format is functional, organism-based.
On to `CC(C)=CCc1c(O)c(CC=C(C)C)c2oc3c(O)cccc3c(=O)c2c1O`, for which the outcome was Active.

For another experiment, the system named is Staphylococcus aureus. In words: Antibacterial activity against methicillin-resistant Staphylococcus aureus at 32 ug/mL after 18 hrs by agar microdilution method. It is filed as functional, organism-based.
For the molecule `CC(C)=CCc1c2c(c3oc4c(O)cccc4c(=O)c3c1O)C=CC(C)(C)O2`, the result was Active.

The values above are taken from ChEMBL document CHEMBL1147256, “Antibacterial xanthones from the leaves of Garcinia nigrolineata” (2003).
